Laboratory results: ChEMBL document CHEMBL4020804, “Minor phenolics from Angelica keiskei and their proliferative effects on Hep3B cells” (Bioorg Med Chem Lett, 2017)

Tests used:
Hep 3B2 [1] = experiment: Proliferative activity against human Hep3B cells assessed as cell viability at 0.1 uM after 4 days by cell counting method relative to control; format: functional; settings: 96 h, read-out: Activity
In short: (§1)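 Hep3B kept in DMEM/10% FBS, 37°C, 5% CO2, then seeded at 1×10^5 cells/ml in medium containing compound (0.1–100 μM; DMSO-only control) in monolayer. Cells were checked daily by microscope for attachment and morphology, and counted after 4 days, in triplicate, in three independent experiments. Counts are given as % of the 0 μM group.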

Hep 3B2 [2] = experiment: Proliferative activity against human Hep3B cells assessed as cell viability at 1 uM after 4 days by cell counting method relative to control; format: functional; settings: 96 h, read-out: Activity; in short: as §1
Hep 3B2 [3] = experiment: Proliferative activity against human Hep3B cells assessed as cell viability at 10 uM after 4 days by cell counting method relative to control; format: functional; settings: 96 h, read-out: Activity; in short: as §1
Hep 3B2 [4] = experiment: Proliferative activity against human Hep3B cells assessed as cell viability at 100 uM after 4 days by cell counting method relative to control; format: functional; settings: 96 h, read-out: Activity; in short: as §1
Hep 3B2 [5] = experiment: Proliferative activity against human Hep3B cells assessed as cell viability after 4 days by cell counting method; format: functional, cell-based; in short: as §1
Hep 3B2 [6] = experiment: Cytoprotective activity against GOX-induced oxidative stress in human Hep3B cells assessed as cell survival at 0.1 uM treated for 5 hrs with 15 mU/ml GOX challenge by MTT assay (reference value: 41.51 +/- 1.39%); format: functional; settings: read-out: Survival
Hep 3B2 [7] = experiment: Cytoprotective activity against GOX-induced oxidative stress in human Hep3B cells assessed as cell survival at 100 uM treated for 5 hrs with 15 mU/ml GOX challenge by MTT assay (reference value: 41.51 +/- 1.39%); format: functional; settings: read-out: Survival
Hep 3B2 [8] = experiment: Cytoprotective activity against GOX-induced oxidative stress in human Hep3B cells assessed as cell survival at 1 uM treated for 5 hrs with 15 mU/ml GOX challenge by MTT assay (reference value: 41.51 +/- 1.39%); format: functional; settings: read-out: Survival
Hep 3B2 [9] = experiment: Cytoprotective activity against GOX-induced oxidative stress in human Hep3B cells assessed as cell survival at 10 uM treated for 5 hrs with 15 mU/ml GOX challenge by MTT assay (reference value: 41.51 +/- 1.39%); format: functional; settings: read-out: Survival
NIH3T3 [10] = experiment: Cytoprotective activity against GOX-induced oxidative stress in mouse NIH/3T3 cells assessed as cell survival at 0.1 uM treated for 5 hrs with 15 mU/ml GOX challenge by MTT assay (reference value: 42.71 +/- 2.10%); format: functional; settings: NIH3T3, 5 h, read-out: Survival
Hep 3B2 [11] = experiment: Cytoprotective activity against GOX-induced oxidative stress in human Hep3B cells assessed as increase in cell survival treated for 5 hrs with 15 mU/ml GOX challenge by MTT assay; format: functional, cell-based
In short: (§2)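 Cells plated at 7×10^4 per well; next day exposed for 5 h to compound (0.1–100 μM) with 15 mU/ml glucose oxidase in growth medium. Viability expressed relative to GOX-free cells; α-tocopherol positive control.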

NIH3T3 [12] = experiment: Cytoprotective activity against GOX-induced oxidative stress in mouse NIH/3T3 cells assessed as cell survival at 1 uM treated for 5 hrs with 15 mU/ml GOX challenge by MTT assay (reference value: 42.71 +/- 2.10%); format: functional; settings: NIH3T3, 5 h, read-out: Survival
NIH3T3 [13] = experiment: Cytoprotective activity against GOX-induced oxidative stress in mouse NIH/3T3 cells assessed as cell survival at 10 uM treated for 5 hrs with 15 mU/ml GOX challenge by MTT assay (reference value: 42.71 +/- 2.10%); format: functional; settings: NIH3T3, 5 h, read-out: Survival
NIH3T3 [14] = experiment: Cytoprotective activity against GOX-induced oxidative stress in mouse NIH/3T3 cells assessed as cell survival at 100 uM treated for 5 hrs with 15 mU/ml GOX challenge by MTT assay (reference value: 42.71 +/- 2.10%); format: functional; settings: NIH3T3, 5 h, read-out: Survival
NIH3T3 [15] = experiment: Cytoprotective activity against GOX-induced oxidative stress in mouse NIH/3T3 cells assessed as increase in cell survival treated for 5 hrs with 15 mU/ml GOX challenge by MTT assay; format: functional, cell-based; in short: as §2
Hep 3B2 [16] = experiment: Cytoprotective activity against GOX-induced cytotoxicity in human Hep3B cells assessed as LDH release at 0.1 uM treated for 5 hrs with 15 mU/ml GOX challenge by spectrophotometric method (reference value: 60.94 +/- 1.18%); format: functional
Hep 3B2 [17] = experiment: Cytoprotective activity against GOX-induced cytotoxicity in human Hep3B cells assessed as LDH release at 1 uM treated for 5 hrs with 15 mU/ml GOX challenge by spectrophotometric method (reference value: 60.94 +/- 1.18%); format: functional
Hep 3B2 [18] = experiment: Cytoprotective activity against GOX-induced cytotoxicity in human Hep3B cells assessed as LDH release at 10 uM treated for 5 hrs with 15 mU/ml GOX challenge by spectrophotometric method (reference value: 60.94 +/- 1.18%); format: functional
Hep 3B2 [19] = experiment: Cytoprotective activity against GOX-induced cytotoxicity in human Hep3B cells assessed as LDH release at 100 uM treated for 5 hrs with 15 mU/ml GOX challenge by spectrophotometric method (reference value: 60.94 +/- 1.18%); format: functional
Hep 3B2 [20] = experiment: Cytoprotective activity against GOX-induced cytotoxicity in human Hep3B cells assessed as decrease in LDH release treated for 5 hrs with 15 mU/ml GOX challenge by spectrophotometric method; format: functional, cell-based
NIH3T3 [21] = experiment: Cytoprotective activity against GOX-induced cytotoxicity in mouse NIH/3T3 cells assessed as LDH release at 0.1 uM treated for 5 hrs with 15 mU/ml GOX challenge by spectrophotometric method (reference value: 63.34 +/- 1.85%); format: functional
NIH3T3 [22] = experiment: Cytoprotective activity against GOX-induced cytotoxicity in mouse NIH/3T3 cells assessed as LDH release at 1 uM treated for 5 hrs with 15 mU/ml GOX challenge by spectrophotometric method (reference value: 63.34 +/- 1.85%); format: functional
NIH3T3 [23] = experiment: Cytoprotective activity against GOX-induced cytotoxicity in mouse NIH/3T3 cells assessed as LDH release at 10 uM treated for 5 hrs with 15 mU/ml GOX challenge by spectrophotometric method (reference value: 63.34 +/- 1.85%); format: functional
NIH3T3 [24] = experiment: Cytoprotective activity against GOX-induced cytotoxicity in mouse NIH/3T3 cells assessed as LDH release at 100 uM treated for 5 hrs with 15 mU/ml GOX challenge by spectrophotometric method (reference value: 63.34 +/- 1.85%); format: functional
NIH3T3 [25] = experiment: Cytoprotective activity against GOX-induced cytotoxicity in mouse NIH/3T3 cells assessed as decrease in LDH release treated for 5 hrs with 15 mU/ml GOX challenge by spectrophotometric method; format: functional, cell-based
Hep 3B2 [26] = experiment: Cytotoxicity against human Hep3B cells assessed as effect on cell attachment at 0.1 to 100 uM measured every day during 4 days incubation period by microscopic method; format: cell-based; settings: hep 3b2, 96 h; in short: as §1
Hep 3B2 [27] = experiment: Cytotoxicity against human Hep3B cells assessed as effect on cell morphology at 0.1 to 100 uM measured every day during 4 days incubation period by microscopic method; format: cell-based; settings: hep 3b2, 96 h; in short: as §1

| Compound | viability at 0.1 µM (Hep 3B2 [1]) | viability at 1 µM (Hep 3B2 [2]) | viability at 10 µM (Hep 3B2 [3]) | viability at 100 µM (Hep 3B2 [4]) | Activity (Hep 3B2 [5]) | viability at 0.1 µM (Hep 3B2 [6]) | viability at 100 µM (Hep 3B2 [7]) | viability at 1 µM (Hep 3B2 [8]) | viability at 10 µM (Hep 3B2 [9]) | viability at 0.1 µM (NIH3T3 [10]) | Activity (Hep 3B2 [11]) | viability at 1 µM (NIH3T3 [12]) | viability at 10 µM (NIH3T3 [13]) | viability at 100 µM (NIH3T3 [14]) | Activity (NIH3T3 [15]) | Activity (Hep 3B2 [16]) | Activity (Hep 3B2 [17]) | Activity (Hep 3B2 [18]) | Activity (Hep 3B2 [19]) | Activity (Hep 3B2 [20]) | also measured |
| --- | --- | --- | --- | --- | --- | --- | --- | --- | --- | --- | --- | --- | --- | --- | --- | --- | --- | --- | --- | --- | --- |
| CO[C@H]1c2c(ccc3ccc(=O)oc23)O[C@@H]1C(C)(C)O | 106% | 118% | 147% | 163% | Dose-dependent effect | 69.2% | 112% | 87.1% | 100% | 69% | Dose-dependent effect | 93% | 118% | 129% | Dose-dependent effect | 14.07% | 10.56% | 5.66% | 2.59% | Dose-dependent effect | Activity (NIH3T3 [21]): 15.41%; Activity (NIH3T3 [22]): 6.59%; Activity (NIH3T3 [23]): 4.2%; Activity (NIH3T3 [24]): 1.89%; Activity (NIH3T3 [25]): Dose-dependent effect; Activity (Hep 3B2 [26]): Non-Toxic; Activity (Hep 3B2 [27]): Non-Toxic |
| C=C(C)[C@H]1CC[C@](C)([C@@H](O)Cc2c(O)ccc(C(=O)/C=C/c3ccc(O)cc3)c2O)O1 (racemic) | 100% | 101% | 102% | 116% | Dose-dependent effect | 45.2% | 76.8% | 60.5% | 65.4% | 44.9% | Dose-dependent effect | 61.4% | 66.4% | 81.8% | Dose-dependent effect | 26.09% | 20.91% | 14.03% | 6.99% | Dose-dependent effect | Activity (NIH3T3 [21]): 28.31%; Activity (NIH3T3 [22]): 20.91%; Activity (NIH3T3 [23]): 15.76%; Activity (NIH3T3 [24]): 6.22%; Activity (NIH3T3 [25]): Dose-dependent effect; Activity (Hep 3B2 [26]): Non-Toxic; Activity (Hep 3B2 [27]): Non-Toxic |
| O=C(/C=C/c1ccc(O)cc1)c1ccc(O)cc1O [ISOLIQUIRITIGENIN] | 101% | 103% | 109% | 126% | Dose-dependent effect | 41.9% | 75.3% | 62.9% | 66.2% | 44.8% | Dose-dependent effect | 59.2% | 71.9% | 82.9% | Dose-dependent effect | 27.14% | 24.29% | 21.06% | 10.1% | Dose-dependent effect | Activity (NIH3T3 [21]): 44.26%; Activity (NIH3T3 [22]): 26.03%; Activity (NIH3T3 [23]): 22.67%; Activity (NIH3T3 [24]): 8.85%; Activity (NIH3T3 [25]): Dose-dependent effect; Activity (Hep 3B2 [26]): Non-Toxic; Activity (Hep 3B2 [27]): Non-Toxic |
| CC(C)C(=O)O[C@@H]1Cc2c(ccc3ccc(=O)oc23)OC1(C)C | 100% | 101% | 110% | 147% | Dose-dependent effect | 44.8% | 82.3% | 56.1% | 66.5% | 45.7% | Dose-dependent effect | 55.6% | 67.4% | 83.1% | Dose-dependent effect | 28.99% | 23.78% | 18.04% | 7.64% | Dose-dependent effect | Activity (NIH3T3 [21]): 31.31%; Activity (NIH3T3 [22]): 25.89%; Activity (NIH3T3 [23]): 19.53%; Activity (NIH3T3 [24]): 8.13%; Activity (NIH3T3 [25]): Dose-dependent effect; Activity (Hep 3B2 [26]): Non-Toxic; Activity (Hep 3B2 [27]): Non-Toxic |
